Assay results gathered from unrelated publications.
EDNRB: Endothelin receptor type B (EDNRB, Homo sapiens, UniProt P24530)
TNFAIP3: TNFAIP3 (Homo sapiens, UniProt P21580)
MAOB: Amine oxidase [flavin-containing] B (MAOB, Homo sapiens, UniProt P27338)

| Structure (SMILES) | target | assay | test system | setting | inhibition |
| --- | --- | --- | --- | --- | --- |
| COc1cc(Nc2ncc(F)c(Nc3ccc4c(n3)NC(=O)C(C)(C)O4)n2)cc(OC)c1OC | NUAK family SNF1-like kinase 2 (NUAK2, Homo sapiens, UniProt Q9H093) | binding, competition with immobilised ligand | – | 10 µM | 97% |
| CC(C)C[C@H](NC(=O)[C@H]1O[C@@H]1C(=O)O)C(=O)NCCCCN=C(N)N | Cathepsin L2 (CTSV, Homo sapiens, UniProt O60911) | enzyme activity, inhibitor | – | 0.5 µM | 94% |
| CC(C)N1CCC[C@H]1CNC(=O)c1cn(C2CCCC2)c(=O)c2c1c1ccccc1n2C | EDNRB | ligand displacement, radioligand | – | 10 µM | 3% |
| CN(C)C(=O)COC(=O)Cc1ccc(OC(=O)c2ccc(NC(=N)N)cc2)cc1 | TNFAIP3 | enzyme activity, inhibitor | – | 10 µM | 4% |
| O=c1ccoc2ccc(OCCCCN3CCCCC3)cc12 | MAOB | enzyme activity, inhibitor, fluorescence | – | 10 µM | 63% |
| CN(CCN1CCC(OC(=O)Nc2ccccc2-c2ccccc2)CC1)C(=O)c1ccc(CN2CCC(C(N)=O)CC2)cc1 | EDNRB | ligand displacement, radioligand | – | 1 µM | 11% |
| Cc1ccc(OP(=O)(Oc2ccc(C)cc2)Oc2ccc(C)cc2)cc1 | Cholinesterase (Bche, Mus musculus, UniProt Q03311) | enzyme activity, inhibitor | mouse | oral, 240 mg/kg | 20% |
| O=C(Nc1cccnn1)N1CCN([C@@H]2CCOc3cc(C(F)(F)F)ccc32)CC1 | EDNRB | cell-free assay | – | 20 µM | -5% |
| N=C(N)c1ccc2cc(OC(=O)c3ccc(N=C(N)N)cc3)ccc2c1 | TNFAIP3 | enzyme activity, inhibitor | – | 10 µM | 13% |
| C[C@@H]1CCCN1CCCCOc1ccc2occc(=O)c2c1 | MAOB | enzyme activity, inhibitor, fluorescence | – | 10 µM | 28% |
| COCc1c(-c2cc3cc(C)cc(OC)c3s2)c2c(N)ncnn2c1CN1CCNC(=O)C1 | MAOB | enzyme activity, inhibitor | – | 10 µM | 5% |
| CN1CCN(CCOc2ccc3occc(=O)c3c2)CC1 | MAOB | enzyme activity, inhibitor, fluorescence | – | 10 µM | 12% |
| COc1ccc(S(=O)(=O)N(CC(=O)NO)CC(C)C)cc1 | Matrix metalloproteinase-9 (MMP9, Homo sapiens, UniProt P14780, Q279R) | enzyme activity, inhibitor | – | 1 nM | 27% |
| c1ccc(C(NCCNC(c2ccccc2)c2ccccc2)c2ccccc2)cc1 | MAOB | enzyme activity, inhibitor | – | 10 µM | 5% |
